MT1-MMP act inh = blockers of MT1-MMP proenzyme processing, primary screen, HT1080 RFP-PRO-GFP cells, GFP/RFP fluorescence. Matrix metalloproteinase-14 (Homo sapiens), P50281. GFP/RFP ratio fluorescence, overnight; percent of plate control window, DMSO zero. GFP/RFP ratio change, % at 20 µM. actives 0.061% (n = 360,000);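 active = GFP/RFP ratio change of at least 30% with cell ATP level not reduced by more than half and red fluorescence within 50% of control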
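Material – HT1080 RFP-PRO-GFP cells · Control set – DMSO wells and RFP-L50D-GFP cells · Incubation – overnight cell settling, then overnight compound exposure, 37 °C, 5% CO2 · Compound dosing – single-point 20 µM compound, 1% DMSO · Read-out – GFP/RFP fluorescence ratio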
DAGLB inh = DAGLB lipase inhibitors, primary screen, biochemical, fluorescence, HTS; Diacylglycerol lipase-beta (Homo sapiens), Q8NCG7; HEK293T DAGLB membrane lysate, EnzChek fluorogenic substrate; inhibition, % at 5.17 µM; actives 0.059% (n = 340,000); AID 504411, 2011; in the data active = inhibition above about 34%;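 also: 0% = enzyme with vehicle and 100% = wells lacking enzyme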
Target sequence (Q8NCG7 whole entry, looked up): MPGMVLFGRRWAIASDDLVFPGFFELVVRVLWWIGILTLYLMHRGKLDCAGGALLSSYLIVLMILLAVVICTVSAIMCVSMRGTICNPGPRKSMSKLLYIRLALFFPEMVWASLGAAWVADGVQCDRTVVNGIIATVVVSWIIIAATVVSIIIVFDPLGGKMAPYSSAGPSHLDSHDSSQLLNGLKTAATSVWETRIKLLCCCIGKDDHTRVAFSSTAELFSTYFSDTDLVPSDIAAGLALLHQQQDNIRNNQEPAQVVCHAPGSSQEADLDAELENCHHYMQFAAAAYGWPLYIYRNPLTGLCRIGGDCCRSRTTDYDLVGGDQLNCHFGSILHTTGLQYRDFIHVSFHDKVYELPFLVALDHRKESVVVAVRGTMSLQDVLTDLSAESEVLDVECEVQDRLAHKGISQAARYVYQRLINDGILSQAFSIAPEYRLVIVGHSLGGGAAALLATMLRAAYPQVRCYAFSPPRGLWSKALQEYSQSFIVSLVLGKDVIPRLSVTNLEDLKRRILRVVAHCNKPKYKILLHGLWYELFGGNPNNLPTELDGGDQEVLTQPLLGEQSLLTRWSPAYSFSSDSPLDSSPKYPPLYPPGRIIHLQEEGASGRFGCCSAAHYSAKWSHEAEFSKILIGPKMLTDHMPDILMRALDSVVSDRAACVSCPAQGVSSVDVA
rRNA inh HTS = reduced GFP signal of wild-type E. coli, primary screen, bacterial rRNA inhibitor project, GFP/RFP fluorescence, OD600, single point | E. coli WT GFP vs humanized-ribosome RFP mutants, 24 h; active compounds read low; DMSO median 0, no signal -100 | GFP signal change (wild-type ribosome), % (no concentration beside the values) | actives 1.6% (n = 350,000);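 active = significant combined selectivity score with lowered wild-type GFP, culture density cut under 30%, mutant RFP and density less affected; inactive = any of these conditions unmet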
SKN-1 block = suppressors of acrylamide-induced Pgst-4::GFP reporter in worms, primary screen, SKN-1 inhibitor project, whole organism, uHTS, GFP/RFP fluorescence ratio, strain VP596. C. elegans VP596 Pgst-4::GFP/RFP ratio, 24 h. inhibition, % at 21.8 µM. actives 0.49% (n = 360,000). AID 624304, 2012;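 active = interference check ratio from 0.5 to 1.5 plus GFP to RFP signal ratio inhibition reaching or exceeding a fixed threshold, cut at about 30% in these data, passing the limit was not always enough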
Cneo AK release = Cryptococcus neoformans cell lysis inducers, primary screen, AK release luminescence, single concentration. C. neoformans lysis, adenylate kinase release luminescence, 4 h; normalised: neutral wells 0, clomiphene wells 100. lysis activity, % at 15 µM. actives 0.2% (n = 360,000);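 active = mean lysis activity across replicates of at least 80%, whatever share of replicates individually reach that level; inactive = mean lysis activity below 80%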
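Assay system: Cryptococcus neoformans yeast cells / Dosing: single-point compound dose / Timing: 4 h at 37 °C static, read 1 h later / Measured by: luminescence of released adenylate kinase using an AK detection reagent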
hiPSC survival = enhancers of single-cell hiPSC survival, primary screen, ATPlite luminescence | actives 0.044% (n = 360,000) | survival enhancement, % at 20 µM | 100% = ROCK inhibitor wells, 0% = DMSO | AID 602274, 2012; in the data active = survival enhancement above about 18%;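 also: cells exposed to compounds for 16 hours before the ATP read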
Starred values were filed as active, the others as inactive. Compounds with a hit are over-represented: about 1.8% of the library has one in this group of screens.

Results for COc1ccc(-c2cc(-c3ccccc3O)[nH]n2)cc1 ?
MT1-MMP act inh: 4; DAGLB inh: -3; SKN-1 block: 26; hiPSC survival: 0

Results for C=CCn1c(CCSCc2ccc(OC)c(C)c2)n[nH]c1=S ?
MT1-MMP act inh: 6; DAGLB inh: 0; rRNA inh HTS: -19*; SKN-1 block: 12; Cneo AK release: 2; hiPSC survival: 0

What do the screens show for `CCCN(C)C[C@H]1OCCCC[C@@H](C)Oc2ccc(NC(=O)NC(C)C)cc2C(=O)N([C@@H](C)CO)C[C@H]1C`?
rRNA inh HTS: 2; Cneo AK release: 92*

What do the screens show for `O=S(=O)(N[C@@H]1CC[C@@H](CCn2cc(C3CC3)nn2)O[C@H]1CO)c1ccc(Cl)cc1`?
rRNA inh HTS: 2; Cneo AK release: -3

What do the screens show for `OC(CN1CCN(C(c2ccccc2)c2ccccc2)CC1)c1ccc(Br)cc1` (stereo not drawn)?
MT1-MMP act inh: -5; DAGLB inh: -12; rRNA inh HTS: -11; SKN-1 block: 12; Cneo AK release: -2; hiPSC survival: 0

How did CC(C)C(=O)Nc1ccc2c(c1)C(=O)N(C)[C@H]1CC[C@H](CC(=O)NCc3ccccc3)O[C@H]1CO2 do in these assays?
rRNA inh HTS: 3; Cneo AK release: 16

How did COCCOC(=O)N1C(=O)[C@@]2(c3ccccc31)[C@H](c1ccccc1OCCO)N1[C@H](c3ccccc3)[C@H](c3ccccc3)OC(=O)[C@H]1[C@@H]2C(=O)N1CCCCCCC1 do in these assays?
Cneo AK release: -5

Results for COc1ccccc1NS(=O)(=O)c1cc([N+](=O)[O-])ccc1N/N=C/c1c[nH]c2ccccc12 ?
MT1-MMP act inh: -75; DAGLB inh: 18; SKN-1 block: 40*; Cneo AK release: 0; hiPSC survival: 2

What do the screens show for `COCC(=O)Nc1ccc2c(c1)C(=O)N(C)[C@@H]1CC[C@H](CC(=O)NCc3ccc(OC)cc3)O[C@H]1CO2`?
rRNA inh HTS: -3; Cneo AK release: -4

What do the screens show for `COc1ccc(CNC(=O)c2c(N)n(CCCN3CCOCC3)c3nc4ccccc4nc23)cc1`?
MT1-MMP act inh: -1; DAGLB inh: 3; SKN-1 block: 36*; Cneo AK release: 4; hiPSC survival: 0

Results for C=C1SC(Nc2c(C)cccc2C)=NC12CCCCC2 ?
MT1-MMP act inh: -17; rRNA inh HTS: -22*; SKN-1 block: -11; Cneo AK release: 4; hiPSC survival: 0

Results for O=C(N/N=C/c1cc(Cl)cc(Cl)c1O)c1ccncc1 ?
MT1-MMP act inh: -10; DAGLB inh: -1; rRNA inh HTS: -19*; SKN-1 block: -10; Cneo AK release: -2; hiPSC survival: 0

How did O=C(Nc1ccccc1)Nc1nc(-c2ccc(Cl)cc2)cs1 do in these assays?
MT1-MMP act inh: -1; DAGLB inh: -1; rRNA inh HTS: -18*; SKN-1 block: 14; Cneo AK release: 5; hiPSC survival: 0

How did c1ccc(CSc2nnc(-c3ccco3)o2)cc1 do in these assays?
MT1-MMP act inh: 1; DAGLB inh: -4; rRNA inh HTS: 6; SKN-1 block: 10; Cneo AK release: 2; hiPSC survival: 0

How did CCCCc1c(O)nc(SCC(=O)c2ccccc2)n(-c2ccccc2)c1=O do in these assays?
MT1-MMP act inh: -1; DAGLB inh: 0; rRNA inh HTS: -18*; SKN-1 block: 0; Cneo AK release: 0; hiPSC survival: -1

Results for COc1ccc(OC)c(/C=C/C(=O)c2ccc3c(c2)OCCO3)c1 ?
MT1-MMP act inh: 3; DAGLB inh: -4; rRNA inh HTS: -25*; SKN-1 block: -6; Cneo AK release: -17; hiPSC survival: -1

How did Cc1c(NC(=O)NCCN2C(=O)C3C4C=CC(C4)C3C2=O)c(=O)n(-c2ccccc2)n1C (stereo not drawn) do in these assays?
MT1-MMP act inh: -1; DAGLB inh: 0; rRNA inh HTS: 5; SKN-1 block: 13; Cneo AK release: -1; hiPSC survival: 4

Results for O=c1oc2ccccc2c(Cl)c1CN1CCCCC1 ?
MT1-MMP act inh: -2; DAGLB inh: -1; rRNA inh HTS: -19; SKN-1 block: -3; Cneo AK release: -1; hiPSC survival: 2

Results for C[C@H]1CN([C@@H](C)CO)C(=O)c2cccc(NC(=O)NC3CCCCC3)c2O[C@@H]1CN(C)CC1CCCCC1 ?
rRNA inh HTS: 1; Cneo AK release: 1

How did CCCNC(=O)N1CC2(C1)[C@H](c1ccccc1)[C@H](CO)N2CC1CC1 do in these assays?
rRNA inh HTS: 1

Results for Cc1cc(-c2nnc(SCC(=O)Nc3nc(-c4ccc(Cl)cc4)cs3)o2)no1 ?
MT1-MMP act inh: -3; DAGLB inh: 9; rRNA inh HTS: -33*; SKN-1 block: 0; Cneo AK release: 3; hiPSC survival: 0

Results for O=S(=O)(Nc1cccc(Br)c1)c1cccc2nsnc12 ?
MT1-MMP act inh: 5; DAGLB inh: 1; rRNA inh HTS: -33*; SKN-1 block: -3; Cneo AK release: 0; hiPSC survival: 0

How did COc1ccc(/C=C/C(=O)Nc2ccccc2C(=O)O)cc1 do in these assays?
MT1-MMP act inh: 3; DAGLB inh: 3; rRNA inh HTS: -36*; SKN-1 block: 5; Cneo AK release: -2; hiPSC survival: -1

What do the screens show for `CC(=NN1CC(=O)NC1=O)c1ccc([N+](=O)[O-])o1`?
MT1-MMP act inh: -3; DAGLB inh: -1; rRNA inh HTS: -38*; SKN-1 block: 12; Cneo AK release: -1; hiPSC survival: -2

How did CCCC(=O)N1CC2(C1)CN(C(=O)C1CCCC1)[C@H](CO)c1[nH]c3cc(OC)ccc3c12 do in these assays?
rRNA inh HTS: 0

What do the screens show for `CC(=O)N(c1ccccc1C)S(=O)(=O)c1ccc(Cl)cc1`?
MT1-MMP act inh: -2; DAGLB inh: 0; rRNA inh HTS: -23; SKN-1 block: 1; hiPSC survival: 0

What do the screens show for `Cc1noc(C)c1NC(=O)Nc1ccc2c(c1)C(=O)N([C@@H](C)CO)C[C@@H](C)[C@@H](CN(C)S(=O)(=O)c1ccccc1)OCCCC[C@@H](C)O2`?
rRNA inh HTS: -3; Cneo AK release: -2

Results for CN(C(=O)COC(=O)C1c2ccccc2Oc2ccccc21)C1CCS(=O)(=O)C1 (stereo not drawn) ?
MT1-MMP act inh: 4; DAGLB inh: -3; SKN-1 block: 48*; Cneo AK release: 0; hiPSC survival: 0

Results for CN(CCOc1ccc(-c2ccn(S(=O)(=O)c3c(Cl)cccc3Cl)n2)cc1)c1ccccn1 ?
MT1-MMP act inh: 0; DAGLB inh: -6; SKN-1 block: -10; hiPSC survival: 19*

Source: PubChem BioAssay
